In brackets after ≈: the same amount, converted by molar mass.
Assays:
[1] = tested on: Staphylococcus aureus; assay: Antibacterial activity against methicillin resistant Staphylococcus aureus FPR3757 assessed as inhibition of bacterial growth incubated for 24 hrs by CLSI based method; assay type: functional; conditions: read-out: MIC100
Outline: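 It was mixed 1:1 with twofold serial compound dilutions and incubated stationary at 37 °C for 24 h. MIC was the lowest concentration giving complete inhibition of observable growth, with an oxacillin control.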

[2] = tested on: Erythrocyte; assay: Hemolytic activity in sheep erythrocytes at 32 ug/ml incubated for 1 hr; assay type: toxicity, cell-based, Ovis aries; conditions: dose 32 µg/ml
Outline: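 4% sheep erythrocytes mixed 1:1 with twofold serial compound dilutions in PBS, incubated stationary 1 h at 37 °C, then centrifuged at 500g for 5 min. Supernatant A540 is measured and percent hemolysis is calculated relative to DMSO vehicle (0%) and Triton X-100 (100%). Triplicate, mean ± SD.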

SMILES | MIC [1] [µg/mL] | Activity [2]
Fc1ccc2nc(C(F)(F)F)cc(Nc3ccc(C(F)(F)F)cn3)c2c1F | 16 (≈ 40.7 µM) | 
CSc1cccc(Nc2cc(C(F)(F)F)nc3cc(C(F)(F)F)ccc23)c1 | 0.25 (≈ 0.621 µM) | 
FC(F)(F)c1ccc2c(Oc3cccc(Cl)c3)cc(C(F)(F)F)nc2c1 | > 32 | 
FC(F)(F)c1ccc2c(Nc3ccccc3)cc(C(F)(F)F)nc2c1 | 128 (≈ 359 µM) | 
CN(C)S(=O)(=O)c1ccc(Nc2cc(C(F)(F)F)cc3[nH]c(C(F)(F)F)cc(=O)c23)nc1 | 2 (≈ 4.16 µM) | 
COc1ccc(Nc2cc(C(F)(F)F)nc3cc(C(F)(F)F)ccc23)cn1 | > 128 | 
OC1CCCN(c2cc(C(F)(F)F)nc3cc(C(F)(F)F)ccc23)C1 (configuration not stated) | > 32 | 
FC(F)c1cc(Nc2ccc(Cl)c(Cl)c2)c2ccc(C(F)(F)F)cc2n1 | 1 (≈ 2.46 µM) | 
FC(F)(F)c1ccc(Nc2cc(C(F)(F)F)nc3c(C(F)(F)F)cccc23)nc1 | 0.5 (≈ 1.18 µM) | 
Oc1cc(C(F)(F)F)nc2cc(Cl)ccc12 | 20 (≈ 80.8 µM) | 
COc1ccc2c(Nc3cccc(OC(F)(F)F)c3)cc(C(F)(F)F)nc2c1 | > 32 | 
FC(F)(F)c1cc(Nc2ccc(Cl)c(Cl)c2)c2cccc(C(F)(F)F)c2n1 | 0.5 (≈ 1.18 µM) | 
FC(F)(F)c1ccc2c(Nc3ccc(Cl)cc3)cc(C(F)(F)F)nc2c1 | 0.12 (≈ 0.307 µM) | 
O=c1cc(C(F)(F)F)[nH]c2cc(C(F)(F)F)cc(Nc3ccc(C(F)(F)F)nn3)c12 | 1 (≈ 2.26 µM) | 
FC(F)(F)c1ccc2c(Oc3ccc(Cl)c(Cl)c3)cc(C(F)(F)F)nc2c1 | > 32 | 
FC(F)(F)Oc1cccc(Nc2cc(C(F)(F)F)nc3cc(C(F)(F)F)ccc23)c1 | 8 (≈ 18.2 µM) | 
FC(F)(F)c1ccc(Nc2nc(C(F)(F)F)nc3cc(C(F)(F)F)ccc23)nc1 | 2 (≈ 4.69 µM) | 
FC(F)(F)c1ccc(Nc2cc(N3CCOCC3)nc3cc(C(F)(F)F)ccc23)nc1 | > 32 | 
Oc1cc(C(F)(F)F)nc2cc(OC(F)(F)F)ccc12 | 4 (≈ 13.5 µM) | 
FC(F)(F)Oc1cccc(Nc2nc(C(F)(F)F)nc3cc(C(F)(F)F)ccc23)c1 | 1 (≈ 2.27 µM) | 
COc1cccc(Nc2cc(C(F)(F)F)nc3cc(C(F)(F)F)ccc23)c1 | > 64 | 
FC(F)(F)c1ccc2c(Nc3cccc(Cl)c3)cc(C(F)(F)F)nc2c1 | 0.25 (≈ 0.64 µM) | 
O=C(Nc1cc(C(F)(F)F)nc2cc(C(F)(F)F)ccc12)c1ccc(C(F)(F)F)cn1 | > 32 | 

SMILES | MIC [1] [µg/mL] | Activity [2]
CN1Cc2cc(Nc3cc(C(F)(F)F)nc4cc(C(F)(F)F)ccc34)ccc2C1=O | > 32 | 
FC(F)(F)Oc1ccc2c(Nc3ccc(C(F)(F)F)cn3)cc(C(F)(F)F)nc2c1 | 1 (≈ 2.27 µM) | 
Fc1cccc(Oc2cc(C(F)(F)F)nc3cc(C(F)(F)F)ccc23)c1 | > 32 | 
CN(C)S(=O)(=O)c1ccc2c(Nc3ccc(F)c(F)c3)cc(C(F)(F)F)nc2c1 | > 32 | 
FC(F)(F)c1ccc(Nc2cnnc3cc(C(F)(F)F)ccc23)nc1 | > 32 | 
FC(F)(F)c1ccc2c(NC3CCCCC3)cc(C(F)(F)F)nc2c1 | > 16 | 
FC(F)(F)c1ccc2c(Nc3ccccc3Cl)cc(C(F)(F)F)nc2c1 | > 16 | 
Fc1ccc(Nc2nc(C(F)(F)F)nc3nc(C(F)(F)F)ccc23)cc1F | 32 (≈ 81.2 µM) | 
FC(F)(F)c1ccc(Nc2cc(N3CCNCC3)nc3cc(C(F)(F)F)ccc23)nc1 | 0.5 (≈ 1.13 µM) | 
CC(C)c1ccccc1Nc1cc(C(F)(F)F)nc2cc(C(F)(F)F)ccc12 | 320 (≈ 803 µM) | 
Oc1cc(C(F)(F)F)nc2ccccc12 | 320 (≈ 1500 µM) | 
O=c1cc(Nc2cc(C(F)(F)F)nc3cc(C(F)(F)F)ccc23)cc[nH]1 | > 32 | 
FC(F)(F)Oc1cccc(Nc2cc(C(F)(F)F)nc3c(OC(F)(F)F)cccc23)c1 | 1 (≈ 2.19 µM) | 
FC(F)(F)Oc1ccc2c(Nc3ccc(Cl)c(Cl)c3)cc(C(F)(F)F)nc2c1 | 0.5 (≈ 1.13 µM) | 
Fc1ccc2c(Nc3ccc(Cl)c(Cl)c3)cc(C(F)(F)F)nc2c1 | 0.5 (≈ 1.33 µM) | 
CC(=O)c1cccc(Nc2cc(C(F)(F)F)nc3cc(C(F)(F)F)ccc23)c1 | > 128 | 
CN(C)S(=O)(=O)c1ccc2c(Nc3ccc(C(F)(F)F)cn3)cc(C(F)(F)F)nc2c1 | 8 (≈ 17.2 µM) | 
Oc1cc(C(F)(F)F)nc2c(C(F)(F)F)cccc12 | 2 (≈ 7.11 µM) | 
O[C@H]1C[C@H]2CC[C@@H](C1)N2c1cc(C(F)(F)F)nc2cc(C(F)(F)F)ccc12 | > 32 | 
FC(F)(F)c1ccc2c(NC[C@@H]3CCCN3)cc(C(F)(F)F)nc2c1 | > 32 | 
COc1ccc2c(Nc3ccc(Cl)c(Cl)c3)cc(C(F)(F)F)nc2c1 | 2 (≈ 5.17 µM) | 
Fc1cc2nc(C(F)(F)F)cc(Nc3ccc(C(F)(F)F)cn3)c2cc1F | 0.25 (≈ 0.636 µM) | Toxic
FC(F)(F)c1ccc2c(Nc3cccc(Br)c3)cc(C(F)(F)F)nc2c1 | 0.25 (≈ 0.574 µM) | 

Source: ChEMBL document CHEMBL5150021, “Identification of 5-(Aryl/Heteroaryl)amino-4-quinolones as Potent Membrane-Disrupting Agents to Combat Antibiotic-Resistant Gram-Positive Bacteria” (J Med Chem, 2022)
